Test results from ChEMBL document CHEMBL3352060, “Synthesis and SAR study of novel tricyclic pyrazoles as potent phosphodiesterase 10A inhibitors” (Eur J Med Chem, 2014).

Columns and labels:
[1] = biological target: T1, cAMP and cAMP-inhibited cGMP 3',5'-cyclic phosphodiesterase 10A (Homo sapiens, UniProt Q9Y233); assay: Inhibition of human PDE10A (amino acids 14 to 779) using [3H]-labelled cyclic nucleotide as substrate after 1 hr b beta counting
In short: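 PDE10A expressed in baculovirus-infected Sf9 cells (27 °C, harvested at 72 h), lysed in Tris/MgCl2/triton buffer and partially purified on Q sepharose. Reactions contained enzyme sufficient to convert 20–25% of substrate, 50 mM HEPES pH 7.6, 10 mM MgCl2, 0.02% Tween20, 0.1 mg/ml BSA, 3H-cAMP at 5 nM final and varying inhibitor levels. Signal was counted by Microbeta, activity was normalized to an uninhibited control (100%), and IC50 values were derived.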

[2] = biological target: cGMP-dependent 3',5'-cyclic phosphodiesterase (Homo sapiens) (UniProt O00408); assay: Inhibition of PDE2A (unknown origin) at 10 uM
[3] = biological target: cGMP-inhibited 3',5'-cyclic phosphodiesterase 3A (Homo sapiens) (UniProt Q14432); assay: Inhibition of PDE3A (unknown origin) at 10 uM
Sequence of cGMP-inhibited 3',5'-cyclic phosphodiesterase 3A (Homo sapiens) (Q14432 whole entry): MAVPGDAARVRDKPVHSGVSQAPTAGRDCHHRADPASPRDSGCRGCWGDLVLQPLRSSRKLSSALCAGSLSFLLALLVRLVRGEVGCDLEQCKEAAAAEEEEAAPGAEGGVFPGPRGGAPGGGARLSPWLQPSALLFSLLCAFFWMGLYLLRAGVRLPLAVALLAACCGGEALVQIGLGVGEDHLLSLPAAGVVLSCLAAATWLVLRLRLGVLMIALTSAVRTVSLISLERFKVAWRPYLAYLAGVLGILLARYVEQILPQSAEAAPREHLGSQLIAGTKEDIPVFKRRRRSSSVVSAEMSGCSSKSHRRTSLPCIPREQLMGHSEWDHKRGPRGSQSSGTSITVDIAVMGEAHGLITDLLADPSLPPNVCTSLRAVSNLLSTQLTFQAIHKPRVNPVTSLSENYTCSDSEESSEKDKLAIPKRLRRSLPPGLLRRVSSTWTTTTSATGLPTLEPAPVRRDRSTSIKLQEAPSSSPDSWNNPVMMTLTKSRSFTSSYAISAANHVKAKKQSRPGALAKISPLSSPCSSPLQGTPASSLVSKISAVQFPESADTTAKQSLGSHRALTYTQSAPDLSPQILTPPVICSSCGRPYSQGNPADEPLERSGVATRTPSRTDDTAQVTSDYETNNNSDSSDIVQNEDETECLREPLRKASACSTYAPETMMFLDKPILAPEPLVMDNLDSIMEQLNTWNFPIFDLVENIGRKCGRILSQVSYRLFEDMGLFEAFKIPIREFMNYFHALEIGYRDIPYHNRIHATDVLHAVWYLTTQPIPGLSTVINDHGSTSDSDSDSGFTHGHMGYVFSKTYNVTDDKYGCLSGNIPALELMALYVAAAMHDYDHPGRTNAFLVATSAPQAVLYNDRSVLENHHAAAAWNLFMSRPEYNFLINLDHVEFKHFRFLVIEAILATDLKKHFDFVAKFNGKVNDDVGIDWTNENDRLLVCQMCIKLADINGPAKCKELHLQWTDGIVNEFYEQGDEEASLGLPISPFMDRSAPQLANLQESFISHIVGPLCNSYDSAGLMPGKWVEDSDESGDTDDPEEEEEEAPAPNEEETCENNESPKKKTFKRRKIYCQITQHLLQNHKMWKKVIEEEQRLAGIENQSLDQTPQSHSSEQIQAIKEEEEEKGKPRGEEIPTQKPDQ

[4] = biological target: 3',5'-cyclic-AMP phosphodiesterase 4D (Homo sapiens) (UniProt Q08499); assay: Inhibition of PDE4D (unknown origin) at 10 uM
Sequence of 3',5'-cyclic-AMP phosphodiesterase 4D (Homo sapiens) (Q08499 whole entry): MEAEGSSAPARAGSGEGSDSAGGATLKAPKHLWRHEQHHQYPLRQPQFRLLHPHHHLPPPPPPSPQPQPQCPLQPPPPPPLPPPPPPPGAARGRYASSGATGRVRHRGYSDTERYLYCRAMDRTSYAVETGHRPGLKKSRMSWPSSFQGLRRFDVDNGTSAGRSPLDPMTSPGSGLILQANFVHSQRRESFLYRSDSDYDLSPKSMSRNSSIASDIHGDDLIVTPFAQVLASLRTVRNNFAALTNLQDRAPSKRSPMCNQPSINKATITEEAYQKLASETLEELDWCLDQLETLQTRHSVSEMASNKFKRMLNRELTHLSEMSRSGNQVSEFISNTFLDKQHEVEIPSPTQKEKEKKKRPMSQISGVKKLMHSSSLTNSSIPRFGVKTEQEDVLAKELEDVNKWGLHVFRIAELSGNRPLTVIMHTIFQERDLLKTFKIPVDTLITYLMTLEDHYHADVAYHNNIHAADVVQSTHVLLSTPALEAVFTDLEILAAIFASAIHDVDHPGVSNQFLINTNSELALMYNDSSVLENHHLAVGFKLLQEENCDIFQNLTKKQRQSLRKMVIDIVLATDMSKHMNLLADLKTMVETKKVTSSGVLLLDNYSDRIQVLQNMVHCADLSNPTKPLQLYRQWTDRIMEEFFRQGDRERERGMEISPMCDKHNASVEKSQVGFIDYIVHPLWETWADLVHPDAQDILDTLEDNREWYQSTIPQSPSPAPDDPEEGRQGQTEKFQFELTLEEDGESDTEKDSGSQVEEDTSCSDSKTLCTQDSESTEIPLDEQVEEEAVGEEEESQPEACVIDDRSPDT

[5] = biological target: cGMP-specific 3',5'-cyclic phosphodiesterase (Homo sapiens) (UniProt O76074); assay: Inhibition of PDE5A (unknown origin) at 10 uM
[6] = biological target: 3',5'-cyclic-AMP phosphodiesterase 7B (Homo sapiens) (UniProt Q9NP56); assay: Inhibition of PDE7B (unknown origin) at 10 uM
Sequence of 3',5'-cyclic-AMP phosphodiesterase 7B (Homo sapiens) (Q9NP56 whole entry): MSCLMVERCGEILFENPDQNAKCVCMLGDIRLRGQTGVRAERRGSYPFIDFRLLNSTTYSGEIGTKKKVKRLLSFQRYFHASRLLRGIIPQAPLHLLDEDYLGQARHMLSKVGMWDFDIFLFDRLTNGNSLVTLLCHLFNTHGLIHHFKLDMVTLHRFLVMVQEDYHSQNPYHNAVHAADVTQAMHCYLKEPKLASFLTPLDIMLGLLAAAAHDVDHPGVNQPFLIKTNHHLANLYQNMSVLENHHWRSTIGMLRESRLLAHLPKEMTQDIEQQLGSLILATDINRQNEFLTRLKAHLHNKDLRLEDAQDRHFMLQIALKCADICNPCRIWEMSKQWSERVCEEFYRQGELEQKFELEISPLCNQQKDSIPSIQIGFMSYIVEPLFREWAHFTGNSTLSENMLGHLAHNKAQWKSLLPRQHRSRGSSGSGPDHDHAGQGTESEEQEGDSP

[7] = biological target: High affinity cAMP-specific and IBMX-insensitive 3',5'-cyclic phosphodiesterase 8A (Homo sapiens) (UniProt O60658); assay: Inhibition of PDE8A (unknown origin) at 10 uM
[8] = biological target: High affinity cGMP-specific 3',5'-cyclic phosphodiesterase 9A (Homo sapiens) (UniProt O76083); assay: Inhibition of PDE9A (unknown origin) at 10 uM
[9] = biological target: T1, cAMP and cAMP-inhibited cGMP 3',5'-cyclic phosphodiesterase 10A; assay: Inhibition of PDE10A (unknown origin) at 2 uM
[10] = biological target: Dual 3',5'-cyclic-AMP and -GMP phosphodiesterase 11A (Homo sapiens) (UniProt Q9HCR9); assay: Inhibition of PDE11A (unknown origin) at 10 uM
Sequence of Dual 3',5'-cyclic-AMP and -GMP phosphodiesterase 11A (Homo sapiens) (Q9HCR9 whole entry, looked up): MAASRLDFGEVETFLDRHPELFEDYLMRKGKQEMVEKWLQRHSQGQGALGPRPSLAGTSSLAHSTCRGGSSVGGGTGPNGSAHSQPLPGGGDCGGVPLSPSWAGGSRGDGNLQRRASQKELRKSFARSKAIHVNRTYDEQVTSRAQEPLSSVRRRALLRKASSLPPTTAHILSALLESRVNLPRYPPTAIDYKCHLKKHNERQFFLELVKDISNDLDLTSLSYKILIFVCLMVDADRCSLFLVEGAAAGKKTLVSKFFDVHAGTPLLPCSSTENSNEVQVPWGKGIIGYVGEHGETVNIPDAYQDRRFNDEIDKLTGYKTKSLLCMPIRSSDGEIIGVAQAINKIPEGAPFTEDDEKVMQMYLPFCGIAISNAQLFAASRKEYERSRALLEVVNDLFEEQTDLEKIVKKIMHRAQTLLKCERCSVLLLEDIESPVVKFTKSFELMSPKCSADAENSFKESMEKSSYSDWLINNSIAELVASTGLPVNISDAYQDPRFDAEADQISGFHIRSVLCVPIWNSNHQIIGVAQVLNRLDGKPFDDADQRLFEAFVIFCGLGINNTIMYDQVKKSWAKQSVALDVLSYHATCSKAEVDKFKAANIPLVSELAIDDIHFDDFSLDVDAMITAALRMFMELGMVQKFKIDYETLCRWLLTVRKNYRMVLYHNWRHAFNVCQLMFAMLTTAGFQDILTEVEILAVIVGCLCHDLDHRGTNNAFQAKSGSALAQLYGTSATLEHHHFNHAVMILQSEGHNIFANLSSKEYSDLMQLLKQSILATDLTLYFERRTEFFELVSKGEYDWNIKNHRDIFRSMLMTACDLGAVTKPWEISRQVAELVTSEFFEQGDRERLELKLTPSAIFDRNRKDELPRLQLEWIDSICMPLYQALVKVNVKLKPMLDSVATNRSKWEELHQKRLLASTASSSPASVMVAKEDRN

[11] = biological target: Dual specificity calcium/calmodulin-dependent 3',5'-cyclic nucleotide phosphodiesterase 1C (Homo sapiens) (UniProt Q14123); assay: Inhibition of PDE1C (unknown origin) at 10 uM
Sequence of Dual specificity calcium/calmodulin-dependent 3',5'-cyclic nucleotide phosphodiesterase 1C (Homo sapiens) (Q14123 whole entry): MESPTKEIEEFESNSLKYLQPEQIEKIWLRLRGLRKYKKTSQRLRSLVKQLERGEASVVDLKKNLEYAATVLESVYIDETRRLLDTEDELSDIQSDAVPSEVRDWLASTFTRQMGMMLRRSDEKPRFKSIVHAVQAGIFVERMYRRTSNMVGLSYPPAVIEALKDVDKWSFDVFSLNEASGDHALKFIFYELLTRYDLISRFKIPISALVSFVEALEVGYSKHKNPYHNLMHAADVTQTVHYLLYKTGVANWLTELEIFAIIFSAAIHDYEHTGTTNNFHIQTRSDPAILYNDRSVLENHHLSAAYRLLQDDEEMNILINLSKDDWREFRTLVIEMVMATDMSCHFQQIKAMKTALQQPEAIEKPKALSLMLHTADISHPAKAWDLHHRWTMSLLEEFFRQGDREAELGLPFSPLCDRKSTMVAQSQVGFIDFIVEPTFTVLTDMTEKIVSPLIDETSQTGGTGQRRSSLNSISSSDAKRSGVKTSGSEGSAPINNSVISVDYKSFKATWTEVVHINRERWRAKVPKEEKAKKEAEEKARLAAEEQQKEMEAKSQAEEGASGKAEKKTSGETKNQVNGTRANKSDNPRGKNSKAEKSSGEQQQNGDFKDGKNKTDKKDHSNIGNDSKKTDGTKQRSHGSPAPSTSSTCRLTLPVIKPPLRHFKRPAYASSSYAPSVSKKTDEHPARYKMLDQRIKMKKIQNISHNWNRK

[12] = biological target: T1, cAMP and cAMP-inhibited cGMP 3',5'-cyclic phosphodiesterase 10A; assay: Inhibition of PDE10A (unknown origin) at 10 uM
[13] = biological target: Dual 3',5'-cyclic-AMP and -GMP phosphodiesterase 11A (Homo sapiens) (UniProt Q9HCR9); assay: Inhibition of PDE11A (unknown origin) at 2 uM
[14] = tested on: MDCK; assay: Apparent permeability across apical to basolateral side in MDCK cells expressing MDR1 (unknown origin); parameters: unit not given here; conditions: dog

T1 sequence (Q9Y233 whole entry, the tested form may be a part): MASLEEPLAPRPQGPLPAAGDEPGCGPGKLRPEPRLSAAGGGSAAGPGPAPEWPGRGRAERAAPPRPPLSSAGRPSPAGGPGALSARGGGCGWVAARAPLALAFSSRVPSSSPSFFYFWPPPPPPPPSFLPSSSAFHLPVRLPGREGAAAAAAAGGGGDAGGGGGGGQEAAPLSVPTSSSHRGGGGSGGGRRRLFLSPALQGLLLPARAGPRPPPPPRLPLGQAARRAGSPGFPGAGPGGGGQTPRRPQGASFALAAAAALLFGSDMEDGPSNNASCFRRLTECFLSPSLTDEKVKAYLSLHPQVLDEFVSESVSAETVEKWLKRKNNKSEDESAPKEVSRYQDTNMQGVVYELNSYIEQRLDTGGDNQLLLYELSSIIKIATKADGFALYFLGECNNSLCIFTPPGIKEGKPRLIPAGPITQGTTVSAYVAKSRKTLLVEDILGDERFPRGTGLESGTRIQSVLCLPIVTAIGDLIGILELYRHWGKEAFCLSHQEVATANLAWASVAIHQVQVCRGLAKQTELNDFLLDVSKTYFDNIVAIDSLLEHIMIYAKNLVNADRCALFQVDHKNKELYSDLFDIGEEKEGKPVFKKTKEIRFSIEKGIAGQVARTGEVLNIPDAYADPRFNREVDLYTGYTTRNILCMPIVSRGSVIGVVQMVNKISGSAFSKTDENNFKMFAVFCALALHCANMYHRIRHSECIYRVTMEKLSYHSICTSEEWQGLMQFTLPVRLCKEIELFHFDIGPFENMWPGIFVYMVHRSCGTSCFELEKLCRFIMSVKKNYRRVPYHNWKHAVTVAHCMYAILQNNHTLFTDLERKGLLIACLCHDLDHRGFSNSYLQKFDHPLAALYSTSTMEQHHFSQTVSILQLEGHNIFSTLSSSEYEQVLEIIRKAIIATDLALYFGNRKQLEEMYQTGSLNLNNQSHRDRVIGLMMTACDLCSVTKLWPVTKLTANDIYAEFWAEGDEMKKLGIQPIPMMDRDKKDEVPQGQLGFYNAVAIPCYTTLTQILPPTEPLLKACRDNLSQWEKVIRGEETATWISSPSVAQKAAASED

## CCOC(=O)c1cc2c3cccnc3cc(CCc3nc(-c4ccccc4)cn3C)n2n1
[1]
  IC50: 220 nM
[2]
  inhibition: 44%
[3]
  inhibition: 13%
[4]
  inhibition: 45%
[5]
  inhibition: 13%
[6]
  inhibition: -4%
[7]
  inhibition: 46%
[8]
  inhibition: 20%
[9]
  inhibition: 88%
[10]
  inhibition: 7%

## Cc1cc2c3ccncc3cc(CCc3nc(-c4ccccc4)cn3C)n2n1
[1]
  IC50: 40 nM
[11]
  inhibition: 24%
[2]
  inhibition: 17%
[3]
  inhibition: 49%
[4]
  inhibition: 68%
[5]
  inhibition: 59%
[6]
  inhibition: 53%
[7]
  inhibition: 37%
[8]
  inhibition: 12%
[12]
  inhibition: 102%
[13]
  inhibition: 37%
[14]
  Papp A-B: 11.7

## Cc1cc2c3cnccc3cc(CCc3nc4ccccc4n3C)n2n1
[1]
  IC50: 480 nM
[11]
  inhibition: 10%
[2]
  inhibition: 54%
[3]
  inhibition: 30%
[4]
  inhibition: 15%
[5]
  inhibition: 39%
[6]
  inhibition: -3%
[7]
  inhibition: 46%
[8]
  inhibition: 15%
[9]
  inhibition: 79%
[10]
  inhibition: 1%

## CCOC(=O)c1cc2c3cccnc3cc(CCc3nc4ccccc4n3C)n2n1
[1]
  IC50: 1300 nM
[11]
  inhibition: 27%
[2]
  inhibition: 20%
[3]
  inhibition: 1%
[4]
  inhibition: 24%
[5]
  inhibition: 38%
[6]
  inhibition: 17%
[7]
  inhibition: -6%
[8]
  inhibition: -2%
[9]
  inhibition: 73%
[10]
  inhibition: 10%

## Cc1cc2c3cnccc3cc(CCc3nc(-c4ccccc4)cn3C)n2n1
[1]
  IC50: 55 nM
[11]
  inhibition: 11%
[2]
  inhibition: 20%
[3]
  inhibition: 13%
[4]
  inhibition: 25%
[5]
  inhibition: 15%
[6]
  inhibition: 41%
[7]
  inhibition: 25%
[8]
  inhibition: 53%
[9]
  inhibition: 100%
[10]
  inhibition: 7%

## Cc1cc2c3ccccc3cc(CCc3nc(-c4ccccc4)cn3C)n2n1
[1]
  IC50: 900 nM
[11]
  inhibition: -1%
[2]
  inhibition: 14%
[3]
  inhibition: 20%
[4]
  inhibition: 12%
[6]
  inhibition: 13%
[7]
  inhibition: 17%
[12]
  inhibition: 72%
[13]
  inhibition: 13%
[14]
  Papp A-B: 3.1

## Cc1cc2c3ccccc3cc(CCc3nc4ccccc4n3C)n2n1
[1]
  IC50: 1000 nM
[11]
  inhibition: -7%
[2]
  inhibition: 8%
[3]
  inhibition: 15%
[4]
  inhibition: 11%
[5]
  inhibition: 20%
[6]
  inhibition: 11%
[7]
  inhibition: 36%
[8]
  inhibition: 10%
[12]
  inhibition: 77%
[13]
  inhibition: 12%
[14]
  Papp A-B: 1.1

## Cc1cc2c3cccnc3cc(CCc3nc4ccccc4n3C)n2n1
[1]
  IC50: 170 nM
[11]
  inhibition: 28%
[2]
  inhibition: 55%
[3]
  inhibition: 16%
[4]
  inhibition: 23%
[5]
  inhibition: 67%
[6]
  inhibition: 27%
[7]
  inhibition: 13%
[8]
  inhibition: 21%
[9]
  inhibition: 93%
[10]
  inhibition: 43%

## Cn1cc(-c2ccccc2)nc1CCc1cc2ncccc2c2cc(C(F)(F)F)nn12
[1]
  IC50: 190 nM
[11]
  inhibition: -3%
[2]
  inhibition: 13%
[3]
  inhibition: 28%
[4]
  inhibition: 44%
[5]
  inhibition: 33%
[6]
  inhibition: 41%
[7]
  inhibition: 31%
[8]
  inhibition: 8%
[12]
  inhibition: 101%
[13]
  inhibition: 25%
[14]
  Papp A-B: 3.1

## Cc1cc2c3cccnc3cc(CCc3nc(-c4ccccc4)cn3C)n2n1
[1]
  IC50: 40 nM
[11]
  inhibition: 15%
[2]
  inhibition: 28%
[3]
  inhibition: 5%
[4]
  inhibition: 38%
[5]
  inhibition: 35%
[6]
  inhibition: 18%
[7]
  inhibition: 16%
[8]
  inhibition: 5%
[9]
  inhibition: 102%
[10]
  inhibition: 34%

## COCc1cc2c3cccnc3cc(CCc3nc(-c4ccccc4)cn3C)n2n1
[1]
  IC50: 42 nM
[11]
  inhibition: 7%
[2]
  inhibition: 69%
[3]
  inhibition: 51%
[4]
  inhibition: 58%
[5]
  inhibition: 38%
[6]
  inhibition: 47%
[7]
  inhibition: 29%
[8]
  inhibition: 15%
[12]
  inhibition: 106%
[13]
  inhibition: 70%
[14]
  Papp A-B: 17.8
